Legend:
Rattus norvegicus [1] = experiment: Maximum percentage reduction in mean blood pressure in metacorticoid (DOCA) hypertensive rats at a standard oral dose of 100 mg/kg; assay type: functional
Method in brief: (§1)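 Rats were DOCA hypertensive. For oral dosing, food was withdrawn 18 h before; rats dosed ip were not starved. The vehicle was isotonic saline. Pressure was recorded by transducer under minimal restraint: twice before dosing, then at 1, 2, 3, 5 and 22 h. MABP was taken as diastolic + one-third pulse pressure. The value is the maximum % fall from the mean of the two pretreatment readings, n = 3-5.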

Rattus norvegicus [2] = experiment: Maximum percentage reduction in mean blood pressure in metacorticoid (DOCA) hypertensive rats at a standard oral dose of 50 mg/kg; assay type: functional; method in brief: as §1
Rattus norvegicus [3] = experiment: Maximum percentage reduction in mean blood pressure in metacorticoid (DOCA) hypertensive rats at a standard oral dose of 100 mg/kg; IA = Inactive;Maximum percentage fall in MABP <10%; assay type: functional, organism-based; parameters: dose 100 mg/kg; method in brief: as §1
Rattus norvegicus [4] = experiment: Maximum percentage reduction in mean arterial blood pressure in metacorticoid (DOCA) hypertensive rats at a standard oral dose of 100 mg/kg; assay type: functional; method in brief: as §1
Rattus norvegicus [5] = experiment: Increase in diastolic blood pressure for 0.1 ug/kg intravenous dosing of angiotensin in pithed rats; assay type: functional, Artery
Method in brief: (§2)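 The pithed-rat preparation was used: male rats (200-300 g) got drug or isotonic saline ip in groups of five, 2 h beforehand (one reference agent 1 h). Doses were 50, 25 or 5 mg/kg. Rats were under halothane, cannulated, pithed and ventilated with room air. Noradrenaline (0.1-1.0 µg/kg) or angiotensin (0.03-0.3 µg/kg) was injected iv, and the increase in diastolic pressure was recorded in mmHg.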

Rattus norvegicus [6] = experiment: Increase in diastolic blood pressure for 0.1 ug/kg intravenous dosing of noradrenaline in pithed rats; assay type: functional, Artery; method in brief: as §2
Rattus norvegicus [7] = experiment: Increase in diastolic blood pressure for 0.3 ug/kg intravenous dosing of noradrenaline in pithed rats; assay type: functional, Artery; method in brief: as §2
Rattus norvegicus [8] = species on record: Rattus norvegicus; experiment: Increase in diastolic blood pressure for 1 Htz electrical stimulation in the pithed rats; assay type: functional, Artery
Method in brief: (§3)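 Male rats (200-300 g) were given drug or isotonic saline ip, in groups of five, 2 h before pithing (one reference agent 1 h before). Doses were 50 or 25 mg/kg, or 5 mg/kg for the reference agent. Rats were put under halothane, tracheally cannulated, pithed through the left orbit and ventilated with room air at 50 strokes/min. After iv tubocurarine (1 mg/kg), the whole sympathetic outflow was stimulated at 1, 3 or 6 Hz (0.5 ms, 20 V, 15 s). The rise in diastolic pressure was recorded in mmHg.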

Rattus norvegicus [9] = species on record: Rattus norvegicus; experiment: Increase in diastolic blood pressure for 3 Htz electrical stimulation in the pithed rats; assay type: functional, Artery; method in brief: as §3
Rattus norvegicus [10] = species on record: Rattus norvegicus; experiment: Increase in diastolic blood pressure for 6 Htz electrical stimulation in the pithed rats; assay type: functional, Artery; method in brief: as §3
Rattus norvegicus [11] = experiment: Increase in diastolic blood pressure for 0.3 ug/kg intravenous dosing of angiotensin in pithed rats; assay type: functional, Artery; method in brief: as §2
Rattus norvegicus [12] = experiment: Increase in diastolic blood pressure for 1.0 ug/kg intravenous dosing of noradrenaline in pithed rats; assay type: functional, Artery; method in brief: as §2
Rattus norvegicus [13] = experiment: Increase in diastolic blood pressure for 0.03 ug/kg intravenous dosing of angiotensin in pithed rats; assay type: functional, Artery; method in brief: as §2

Cl.N=C(N)Nc1nnc(-c2ccccc2I)s1
Reduction (Rattus norvegicus [1]): 41%
Reduction (Rattus norvegicus [2]): 28%

Cl.N=C(N)Nc1nnc(-c2cccc3ccccc23)s1
Reduction (Rattus norvegicus [1]): 20%

CSc1ccccc1-c1nnc(N=C(N)N)s1.Cl
Reduction (Rattus norvegicus [1]): 13%

C/N=C(/N)Nc1nnc(-c2ccccc2C)s1
Reduction (Rattus norvegicus [1]): 31%

N=C(N)Nc1nnc(-c2ccc([N+](=O)[O-])cc2)s1
Reduction (Rattus norvegicus [3]): Not significant

Cc1ccccc1-c1nnc(NC(=N)NCc2ccccc2)s1.Cl
Reduction (Rattus norvegicus [1]): 12%

Cc1ccccc1-c1nnc(NC(=N)NC2CCC2)s1
Reduction (Rattus norvegicus [3]): Not significant

COc1ccc(-c2nnc(N=C(N)N)s2)cc1OC.Cl
Reduction (Rattus norvegicus [1]): 21%

Cl.N=C(N)Nc1nnc(-c2ccccc2C(F)(F)F)s1
Reduction (Rattus norvegicus [4]): 26%

Cl.Ic1ccccc1-c1nnc(NC2=NCCN2)s1
Reduction (Rattus norvegicus [4]): 33%

Cc1cc(C)cc(-c2nnc(N=C(N)N)s2)c1.Cl
Reduction (Rattus norvegicus [1]): 18%

COCC/N=C(/N)Nc1nnc(-c2ccc(C)cc2C)s1.Cl
Reduction (Rattus norvegicus [1]): 31%

NNc1nncc2ccccc12 [HYDRALAZINE]
Increase in blood pressure (Rattus norvegicus [5]): 21 mmHg
Increase in blood pressure (Rattus norvegicus [6]): 8 mmHg
Increase in blood pressure (Rattus norvegicus [7]): 15 mmHg
Increase in blood pressure (Rattus norvegicus [8]): 28 mmHg
Increase in blood pressure (Rattus norvegicus [9]): 42 mmHg
Increase in blood pressure (Rattus norvegicus [10]): 54 mmHg
Increase in blood pressure (Rattus norvegicus [11]): 38 mmHg
Increase in blood pressure (Rattus norvegicus [12]): 28 mmHg
Increase in blood pressure (Rattus norvegicus [13]): 8 mmHg

Cc1ccccc1-c1nnc(NC2=NCCCN2)s1.Cl
Reduction (Rattus norvegicus [4]): 13%

Cc1cccc(C)c1-c1nnc(N=C(N)N)s1
Reduction (Rattus norvegicus [3]): Not significant

Cc1ccccc1-c1nnc(NC(=N)N2CCOCC2)s1.Cl
Reduction (Rattus norvegicus [1]): 16%

CC(C)(C)c1ccccc1-c1nnc(N=C(N)N)s1
Reduction (Rattus norvegicus [1]): 22%

Cl.N=C(N)Nc1nnc(-c2ccccc2F)s1
Reduction (Rattus norvegicus [4]): 31%

Cc1ccccc1-c1nnc(Nc2ncc[nH]2)s1.Cl
Reduction (Rattus norvegicus [4]): 40%

Cc1ccccc1-c1nnc(NC(=N)NC2CCCC2)s1.Cl
Reduction (Rattus norvegicus [1]): 20%

CCC/N=C(/N)Nc1nnc(-c2ccccc2C)s1.Cl
Reduction (Rattus norvegicus [1]): 32%

Cc1ccccc1-c1nnc(NC2=NC(C)(C)CN2)s1.Cl
Reduction (Rattus norvegicus [4]): 15%

CC(=O)NCC/N=C(/N)Nc1nnc(-c2ccccc2C)s1
Reduction (Rattus norvegicus [4]): 21%

Cl.N=C(N)Nc1nnc(-c2cccs2)s1
Reduction (Rattus norvegicus [1]): 32%

Cc1ccccc1-c1nnc(N(C)C2=NCCN2)s1
Reduction (Rattus norvegicus [3]): Not significant

C[S+]([O-])c1ccccc1-c1nnc(N=C(N)N)s1.Cl (stereo not drawn)
Reduction (Rattus norvegicus [1]): 15%

CCCC/N=C(/NC)Nc1nnc(-c2ccccc2C)s1.Cl
Reduction (Rattus norvegicus [1]): 28%

Cc1cc(F)ccc1-c1nnc(N=C(N)N)s1.Cl
Reduction (Rattus norvegicus [1]): 34%

Cl.N=C(N)Nc1nnc(-c2ccccn2)s1
Reduction (Rattus norvegicus [1]): 19%

Cc1ccccc1-c1nnc(NC(=N)Nc2ccccc2)s1
Reduction (Rattus norvegicus [3]): Not significant

COCC/N=C(/N)Nc1nnc(-c2ccc(OC)c(OC)c2)s1.Cl
Reduction (Rattus norvegicus [1]): 20%

Cl.N=C(N)Nc1nnc(-c2cccc(C(F)(F)F)c2)s1
Reduction (Rattus norvegicus [4]): 14%

Cl.N=C(N)Nc1nnc(-c2ccco2)s1
Reduction (Rattus norvegicus [1]): 24%

N=C(N)Nc1nnc(-c2ccccc2-c2ccccc2)s1
Reduction (Rattus norvegicus [3]): Not significant

COc1cccc(OC)c1-c1nnc(N=C(N)N)s1
Reduction (Rattus norvegicus [1]): 16%

Cc1ccc(C)c(-c2nnc(N=C(N)N)s2)c1
Reduction (Rattus norvegicus [3]): Not significant

CO/N=C(/N)Nc1nnc(-c2ccccc2C)s1.Cl
Reduction (Rattus norvegicus [4]): 29%

Cc1ccccc1-c1nnc(NC(=N)NCCc2ccccc2)s1.Cl
Reduction (Rattus norvegicus [4]): 29%

Cc1ccccc1-c1nnc(NC(=N)NCCO)s1.Cl
Reduction (Rattus norvegicus [1]): 35%

COCCC/N=C(/N)Nc1nnc(-c2ccccc2C)s1.Cl
Reduction (Rattus norvegicus [1]): 33%

Cl.N=C(N)Nc1nnc(-c2cccc(F)c2)s1
Reduction (Rattus norvegicus [4]): 20%

Cl.N=C(N)Nc1nnc(-c2ccccc2Br)s1
Increase in blood pressure (Rattus norvegicus [5]): 7 mmHg
Increase in blood pressure (Rattus norvegicus [6]): 13 mmHg
Increase in blood pressure (Rattus norvegicus [7]): 27 mmHg
Increase in blood pressure (Rattus norvegicus [8]): 17 mmHg
Increase in blood pressure (Rattus norvegicus [9]): 31 mmHg
Increase in blood pressure (Rattus norvegicus [10]): 38 mmHg
Increase in blood pressure (Rattus norvegicus [11]): 17 mmHg
Increase in blood pressure (Rattus norvegicus [12]): 50 mmHg
Increase in blood pressure (Rattus norvegicus [13]): 3 mmHg
Reduction (Rattus norvegicus [1]): 41%
Reduction (Rattus norvegicus [2]): 29%

Cc1ccc(-c2nnc(N=C(N)N)s2)cc1C.Cl
Reduction (Rattus norvegicus [1]): 33%

COc1cc(C)c(-c2nnc(N=C(N)N)s2)cc1OC.Cl
Reduction (Rattus norvegicus [1]): 24%

From ChEMBL document CHEMBL1124108, “Antihypertensive thiadiazoles. 2. Vasodilator activity of some 2-aryl-5-guanidino-1,3,4-thiadiazoles” (1988)
